Results: ChEMBL document CHEMBL1135479, “Design, synthesis, and evaluation of new chemosensitizers in multi-drug-resistant Plasmodium falciparum” (2002)

Tests used:
[1] = (§1) Fractional inhibitory concentration (FIC) tested against Peruvian PC49 cells, isolate from South America; type: functional, Plasmodium falciparum
In short: (§2)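 Parasite growth read by [3H]hypoxanthine incorporation in erythrocytes at 0.2% parasitemia and 1% hematocrit. Medium: folate- and PABA-free RPMI-1640 with 10% heat-inactivated human plasma or Albumax. Cultures were kept at 37 °C under 5% CO2/5% O2/90% N2, with label added at 42 h and 66 h total incubation. Counts were taken after freeze-thaw harvest, IC50 came from nonlinear logistic fits, and FIC index was derived from isobologram.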

Plasmodium falciparum [2] = test: Fractional inhibitory concentration (FIC) against Plasmodium falciparum W2 of equimolar (1:1) combination dose with chloroquine; type: functional; in short: as §2
[3] = (§3) Fractional inhibitory concentration (FIC) tested against RCS cells, isolate from Brazil.; type: functional, Plasmodium falciparum; in short: as §2
Plasmodium falciparum [4] = test: Fractional inhibitory concentration (FIC) tested against TM91C235 isolate.; type: functional; in short: as §2
Plasmodium falciparum [5] = test: Fractional inhibitory concentration (FIC) (1:1 combination of compound and chloroquine) was tested in Plasmodium falciparum W2 clone.; type: functional; in short: as §2
Plasmodium falciparum [6] = test: Fractional inhibitory concentration (FIC) tested against TM91C235 cells, isolate from South east Asia; type: functional; in short: as §2
Plasmodium falciparum [7] = test: In vitro anti-MDR effect in chloroquine and mefloquine resistant TM91C235 cell lines at 50 ng/ml concentration; type: functional
In short: (§4)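 TM91C235 P. falciparum in erythrocytes at 0.2% parasitemia and 1% hematocrit, in folate- and PABA-free RPMI-1640 with 10% heat-inactivated human plasma or Albumax. Incubated 66 h at 37 °C under 5% CO2/5% O2/90% N2, with 3H-hypoxanthine added at 42 h. Cells lysed by freezing at -70 °C and harvested; inhibition of isotope incorporation read by scintillation counting.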

Plasmodium falciparum [8] = test: In vitro anti-MDR effect in chloroquine and mefloquine resistant TM91C235 cell lines at 5000 ng/ml concentration; type: functional; in short: as §4
Plasmodium falciparum [9] = test: In vitro anti-MDR effect in chloroquine resistant TM91C235 cell lines at 500 ng/ml concentration in the presence of 10 ng/mL chloroquine; type: functional
In short: (§5)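 Test agent was combined with chloroquine at 10 ng/mL. TM91C235 was cultured in erythrocytes at 0.2% parasitemia and 1% hematocrit, in folate- and PABA-free RPMI-1640, for 66 h at 37 °C under 5% CO2/5% O2/90% N2. 3H-hypoxanthine was added at 42 h, and cell suppression was taken from scintillation counts of harvested lysates.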

Plasmodium falciparum [10] = test: In vitro anti-MDR effect in mefloquine resistant TM91C235 cell lines at 50 ng/ml concentration in the presence of 5 ng/mL mefloquine; type: functional
In short: (§6)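 Mefloquine was held at 5 ng/mL, combined with test agent. Parasites (TM91C235) were in erythrocytes at 0.2% parasitemia and 1% hematocrit, in folate/PABA-free RPMI-1640 with human plasma or Albumax. Incubation was 66 h at 37 °C in 5% CO2/5% O2/90% N2, with 3H-hypoxanthine added for the last 24 h. Incorporation was counted after freeze-lysis and harvesting.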

Plasmodium falciparum [11] = test: In vitro anti-MDR effect in mefloquine resistant TM91C235 cell lines at 5000 ng/ml concentration in the presence of 5 ng/mL mefloquine; type: functional; in short: as §6
Plasmodium falciparum [12] = test: In vitro anti-MDR effect in chloroquine and mefloquine resistant TM91C235 cell lines at 500 ng/ml concentration; type: functional; in short: as §4
Plasmodium falciparum [13] = test: In vitro anti-MDR effect in chloroquine resistant TM91C235 cell lines at 50 ng/ml concentration in the presence of 10 ng/mL chloroquine; type: functional; in short: as §5
Plasmodium falciparum [14] = test: In vitro anti-MDR effect in chloroquine resistant TM91C235 cell lines at 5000 ng/ml concentration in the presence of 10 ng/mL chloroquine; type: functional; in short: as §5
Plasmodium falciparum [15] = test: In vitro anti-MDR effect in mefloquine resistant TM91C235 cell lines at 500 ng/ml concentration in the presence of 5 ng/mL mefloquine; type: functional; in short: as §6
Plasmodium falciparum [16] = test: Fractional inhibitory concentration (FIC) against Plasmodium falciparum W2 at equimolar (1:1) combination dose with chloroquine; type: functional; in short: as §2
Plasmodium falciparum [17] = test: Fractional inhibitory concentration (FIC) tested against TM91C235 cells, isolate from South east Asia.; type: functional; in short: as §2
[18] = as §3; type: functional; in short: as §2
[19] = as §1; type: functional; in short: as §2

| Structure (SMILES) | FIC [1] | FIC (Plasmodium falciparum [2]) | FIC [3] | FIC (Plasmodium falciparum [4]) | FIC (Plasmodium falciparum [5]) | FIC (Plasmodium falciparum [6]) | Suppression (Plasmodium falciparum [7]) [%] | Suppression (Plasmodium falciparum [8]) [%] | Suppression (Plasmodium falciparum [9]) [%] | Suppression (Plasmodium falciparum [10]) [%] | Suppression (Plasmodium falciparum [11]) [%] | Suppression (Plasmodium falciparum [12]) [%] | Suppression (Plasmodium falciparum [13]) [%] | Suppression (Plasmodium falciparum [14]) [%] | Suppression (Plasmodium falciparum [15]) [%] | FIC (Plasmodium falciparum [16]) | FIC (Plasmodium falciparum [17]) | FIC [18] | FIC [19] |
| --- | --- | --- | --- | --- | --- | --- | --- | --- | --- | --- | --- | --- | --- | --- | --- | --- | --- | --- | --- |
| c1ccc2c(c1)Sc1ccccc1N2CCCCN1CCOCC1 | 0.81 | 0.39 | 0.37 | 0.32 |  |  |  |  |  |  |  |  |  |  |  |  |  |  |  |
| CCN(CC)CCCCCCN1c2ccccc2CCc2ccccc21 |  | 0.48 | 0.72 | 0.59 |  |  |  |  |  |  |  |  |  |  |  |  |  |  |  |
| CCN(CC)CCCCN1c2ccccc2Sc2ccccc21 | 0.41 |  | 0.41 |  | 0.23 | 0.29 | 26 | 100 | 99 | 17 | 100 | 38 | 31 | 100 | 30 |  |  |  |  |
| CN(CCCCN1c2ccccc2Sc2ccccc21)Cc1ccccc1 |  |  |  |  |  |  | 13 | 35 | 27 | 0 | 13 | 18 | 14 | 62 | 0 |  |  |  |  |
| CN(CCCCN1c2ccccc2CCc2ccccc21)Cc1ccccc1 |  |  |  |  |  |  | 30 | 60 | 20 | 20 | 41 | 32 | 10 | 33 | 22 |  |  |  |  |
| CN(C)CCCCN1c2ccccc2CCc2ccccc21 | 0.62 | 0.23 | 0.52 | 0.26 |  |  | 59 | 96 | 99 | 43 | 95 | 73 | 99 | 100 | 70 |  |  |  |  |
| c1ccc(CN(CCCCN2c3ccccc3CCc3ccccc32)Cc2ccccc2)cc1 |  |  |  |  |  |  | 11 | 13 | 8 | 14 | 19 | 17 | 6 | 13 | 22 |  |  |  |  |
| CCN(CC)CCCCN1c2ccccc2CCc2ccccc21 | 0.57 | 0.39 | 0.57 | 0.41 |  |  | 62 | 100 | 100 | 64 | 100 | 95 | 99 | 100 | 95 |  |  |  |  |
| CN(C)CCCCN1c2ccccc2Sc2ccccc21 |  |  |  |  |  |  | 17 | 92 | 97 | 2 | 92 | 27 | 30 | 100 | 31 | 0.23 | 0.28 | 0.51 |  |
| CN1CCN(CCCCN2c3ccccc3CCc3ccccc32)CC1 |  | 0.52 | 0.66 | 0.54 |  |  |  |  |  |  |  |  |  |  |  |  |  |  |  |
| c1ccc2c(c1)Sc1ccccc1N2CCCCN1CCCC1 | 0.5 | 0.21 | 0.51 | 0.25 |  |  | 38 | 96 | 99 | 33 | 95 | 70 | 99 | 100 | 67 |  |  |  |  |
| c1ccc2c(c1)Sc1ccccc1N2CCCCN1CCCCC1 | 0.83 | 0.49 | 0.68 | 0.52 |  |  |  |  |  |  |  |  |  |  |  |  |  |  |  |
| c1ccc2c(c1)CCc1ccccc1N2CCCCN1CCCCC1 | 0.73 | 0.45 | 0.36 | 0.54 |  |  |  |  |  |  |  |  |  |  |  |  |  |  |  |
| c1ccc2c(c1)CCc1ccccc1N2CCCCN1CCOCC1 | 0.78 | 0.31 | 0.89 | 0.54 |  |  |  |  |  |  |  |  |  |  |  |  |  |  |  |
| c1ccc2c(c1)CCc1ccccc1N2CCCCCN1CCCC1 | 0.59 | 0.48 | 0.37 | 0.55 |  |  |  |  |  |  |  |  |  |  |  |  |  |  |  |
| CN1CCN(CCCCN2c3ccccc3Sc3ccccc32)CC1 | 0.98 | 0.4 | 0.49 | 0.48 |  |  |  |  |  |  |  |  |  |  |  |  |  |  |  |
| CCN(CC)CCCCN1c2ccccc2C=Cc2ccccc21 | 0.6 | 0.53 | 0.39 | 0.33 |  |  |  |  |  |  |  |  |  |  |  |  |  |  |  |
| C1=Cc2ccccc2N(CCCCN2CCCC2)c2ccccc21 | 0.74 | 0.33 | 0.59 | 0.49 |  |  |  |  |  |  |  |  |  |  |  |  |  |  |  |
| c1ccc2c(c1)CCc1ccccc1N2CCCCN1CCCC1 | 0.66 | 0.32 | 0.51 | 0.42 |  |  | 58 | 100 | 100 | 64 | 100 | 98 | 99 | 100 | 96 |  |  |  |  |
| CCN(CC)CCCCCN1c2ccccc2CCc2ccccc21 | 0.82 | 0.44 | 0.36 | 0.48 |  |  |  |  |  |  |  |  |  |  |  |  |  |  |  |
| c1ccc2c(c1)CCc1ccccc1N2CCCCCCN1CCCC1 | 0.92 | 0.57 | 0.6 | 0.54 |  |  |  |  |  |  |  |  |  |  |  |  |  |  |  |
| c1ccc(CN(CCCCN2c3ccccc3Sc3ccccc32)Cc2ccccc2)cc1 |  |  |  |  |  |  | 7 | 22 | 16 | 0 | 9 | 10 | 12 | 25 | 3 |  |  |  |  |
| COc1ccc(CCN(C)CCCC(C#N)(c2ccc(OC)c(OC)c2)C(C)C)cc1OC (configuration not stated) [VERAPAMIL] |  | 0.51 |  |  |  |  |  |  |  |  |  |  |  |  |  |  |  | 0.63 | 0.61 |
